Assay results collected from several papers.
Lines come from different studies, so protocols differ.
PADI1: Protein-arginine deiminase type-1 (PADI1, Homo sapiens, UniProt Q9ULC6)
PMV: Plasmepsin V (PMV, Plasmodium falciparum, UniProt Q8I6Z5)

`Nc1ncc(-c2nc(N3CCOCC3)nc(N3CCOCC3)n2)c(C(F)F)n1` has a remaining binding of 0% (Phosphatidylinositol 4,5-bisphosphate 3-kinase catalytic subunit alpha isoform (PIK3CA, Homo sapiens, UniProt P42336, H1047L); binding, competition with immobilised ligand; 10 µM).
The remaining binding of `Cc1nn(C)cc1-c1nc2c(N3CCN(Cc4ccc(Cl)cc4)CC3)c(Cl)cnc2[nH]1` is reported as 100% (Activin receptor type-1-like (ACVRL1, Homo sapiens, UniProt P37023); binding, competition with immobilised ligand; 1 µM).
With `CCOC(=O)[C@H](CCCN=C(N)N)NC(=O)c1ccccc1` the Km was 190 µM (PADI1; enzyme activity, substrate).
`C#Cc1n[nH]c2c(-c3cn(C(C)c4ccccn4)c(=O)[nH]c3=O)cc(F)cc12` (stereo not shown) gave an inhibition of -7.1% (Dual specificity tyrosine-phosphorylation-regulated kinase 2 (DYRK2, Homo sapiens, UniProt Q92630); enzyme activity, inhibitor; 1 µM).
With `Cc1cccc(C)c1OCC(=O)N[C@@H](Cc1ccccc1)[C@H](O)C(=O)N1CSC(C)(C)[C@H]1C(=O)N[C@H]1c2ccccc2C[C@H]1O` the activity vs control was 77% (PMV; enzyme activity, inhibitor, fluorescence; 10 µM).
For `CC(C)C[C@H](CC(=O)NO)C(=O)N[C@H](C(=O)N[C@@H](C)C(=O)NCCN)C(C)(C)C`, the inhibition was 13% (Disintegrin and metalloproteinase domain-containing protein 17 (ADAM17, Homo sapiens, UniProt P78536); enzyme activity, inhibitor; 1 µM).
`COc1ncccc1-c1cnn2ccc(N3CCN(C(=O)OC(C)C)CC3)nc12` gave a remaining binding of 98% (Serine/threonine-protein kinase 32B (STK32B, Homo sapiens, UniProt Q9NY57); binding, competition with immobilised ligand; 1 µM).
`CCN(CC)CCCC[C@H](NC(=O)[C@H](CC(C)C)NC(=O)[C@H](C)NC(=O)[C@H](Cc1ccccc1)NC(=O)c1ccc(C(C)(C)C)cc1)C(=O)N[C@@H](CO)C(=O)OC` has a ΔTm of -0.62 °C (ATPase family AAA domain-containing protein 2, bromodomain (ATAD2, Homo sapiens, UniProt Q6PL18); thermal stability, DSF; 25 µM).
For `Cc1ccccc1CNC(=O)[C@H]1N(C(=O)[C@@H](O)[C@H](Cc2ccccc2)NC(=O)c2cccc(O)c2C)CSC1(C)C`, the activity vs control was 73% (PMV; enzyme activity, inhibitor, fluorescence; 10 µM).
For `COC(=O)[C@H](CCCNC(=N)N)NC(=O)c1ccccc1`, the Km was 370 µM (PADI1; enzyme activity, substrate).
